Converted amounts (≈) assume the structure as drawn.
Columns and labels:
Assay type in all cases: functional
[1] = system: Salmonella enterica subsp. enterica serovar Typhi str. CT18; test: Antimicrobial activity against Salmonella typhi after 24 hrs by twofold serial dilution method
In short: (§1)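 Twofold serial broth dilution in nutrient broth at pH 7.4 ± 0.2. Compound stocks were 1 mg/mL in DMSO, diluted 1:5 into seeded broth, then six serial dilutions. Inocula came from 24 h nutrient-agar cultures, final 10⁵ cfu/mL. Incubation was 37 ± 1 °C for 24 h, with growth and solvent controls. MIC was read visually; ciprofloxacin was the standard.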

Rattus norvegicus [2] = test: Antipyretic activity against brewer's yeast-induced hyperthermia in Wistar rat assessed as change in rectal temperature at 60 mg/kg, po after 90 mins
In short: (§2)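 Wistar rats of both sexes, 200–250 g, received brewer's yeast in normal saline sc. Rectal temperature was taken with a digital thermometer (precision 0.1 °C). At 18 h, rats whose temperature had risen 0.3–0.5 °C were selected. Test compounds (30 or 60 mg/kg) or indomethacin (5 mg/kg) were given orally in 1% CMC; controls received vehicle only. Temperature was measured at 30, 60, 90, 120 and 150 min, mean ± SEM.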

Mus musculus [3] = test: Analgesic activity in albino mouse assessed as inhibition of acetic acid-induced writhing response at 90 mg/kg, po administered 1 hr prior to acetic acid challenge relative to control
In short: (§3)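 Albino mice of both sexes, 20–25 g, n = 6 per group. Doses of 30, 60 or 90 mg/kg were given orally as suspensions in 1% sodium CMC. 1 h later, 1% acetic acid in normal saline (10 mL/kg) was injected ip. Complete extension of either hind limb counted as a writhe. Counting started 5 min after injection and ran 30 min. Results are % inhibition = [1 − T/C] × 100 versus vehicle controls, mean ± SEM.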

Staphylococcus aureus = test: Antimicrobial activity against Staphylococcus aureus after 24 hrs by twofold serial dilution method; in short: as §1
Aspergillus niger = test: Antimicrobial activity against Aspergillus niger after 72 to 96 hrs by twofold serial dilution method
In short: (§4)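 Twofold serial broth dilution in Sabouraud dextrose broth at pH 5.6. Spores came from 1–7-day Sabouraud agar slants, final inoculum 1.1–1.5 × 10² cfu/mL. Compound stocks were 1 mg/mL in DMSO, diluted 1:5 into seeded broth, then six serial dilutions. Incubation was 28 ± 1 °C for 72–96 h, with growth and solvent controls. MIC was read visually; amphotericin B was the standard.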

Candida albicans = test: Antimicrobial activity against Candida albicans after 72 to 96 hrs by twofold serial dilution method; in short: as §4
Rattus norvegicus [4] = test: Antipyretic activity against brewer's yeast-induced hyperthermia in Wistar rat assessed as change in rectal temperature at 30 mg/kg, po after 90 mins; in short: as §2
Mus musculus [5] = test: Analgesic activity in albino mouse assessed as inhibition of acetic acid-induced writhing response at 30 mg/kg, po administered 1 hr prior to acetic acid challenge relative to control; in short: as §3
Rattus norvegicus [6] = test: Antipyretic activity against brewer's yeast-induced hyperthermia in Wistar rat assessed as change in rectal temperature at 30 mg/kg, po after 30 mins; in short: as §2
Klebsiella pneumoniae = test: Antimicrobial activity against Klebsiella pneumoniae after 24 hrs by twofold serial dilution method; in short: as §1
Aspergillus flavus = test: Antimicrobial activity against Aspergillus flavus after 72 to 96 hrs by twofold serial dilution method; in short: as §4
Rattus norvegicus [7] = test: Antipyretic activity against brewer's yeast-induced hyperthermia in Wistar rat assessed as change in rectal temperature at 30 mg/kg, po after 120 mins; in short: as §2
Rattus norvegicus [8] = test: Antipyretic activity against brewer's yeast-induced hyperthermia in Wistar rat assessed as change in rectal temperature at 60 mg/kg, po after 60 mins; in short: as §2
Rattus norvegicus [9] = test: Antipyretic activity against brewer's yeast-induced hyperthermia in Wistar rat assessed as change in rectal temperature at 30 mg/kg, po after 150 mins; in short: as §2
Rattus norvegicus [10] = test: Antipyretic activity against brewer's yeast-induced hyperthermia in Wistar rat assessed as change in rectal temperature at 60 mg/kg, po after 30 mins; in short: as §2
Rattus norvegicus [11] = test: Antipyretic activity against brewer's yeast-induced hyperthermia in Wistar rat assessed as change in rectal temperature at 60 mg/kg, po after 150 mins; in short: as §2
Rattus norvegicus [12] = test: Antipyretic activity against brewer's yeast-induced hyperthermia in Wistar rat assessed as change in rectal temperature at 30 mg/kg, po after 60 mins; in short: as §2
Escherichia coli = test: Antimicrobial activity against Escherichia coli after 24 hrs by twofold serial dilution method; in short: as §1
Mus musculus [13] = test: Analgesic activity in albino mouse assessed as inhibition of acetic acid-induced writhing response at 60 mg/kg, po administered 1 hr prior to acetic acid challenge relative to control; in short: as §3
Rattus norvegicus [14] = test: Antipyretic activity against brewer's yeast-induced hyperthermia in Wistar rat assessed as change in rectal temperature at 60 mg/kg, po after 120 mins; in short: as §2
Pseudomonas aeruginosa = test: Antimicrobial activity against Pseudomonas aeruginosa after 24 hrs by twofold serial dilution method; in short: as §1
Rhizopus = test: Antimicrobial activity against Rhizopus sp. after 72 to 96 hrs by twofold serial dilution method; in short: as §4

Structure (SMILES) | MIC [1] [µg/mL] | Activity (Rattus norvegicus [2]) [°C] | inhibition in vivo at 90 mg/kg (Mus musculus [3]) [%] | MIC (Staphylococcus aureus) [µg/mL] | MIC (Aspergillus niger) [µg/mL] | MIC (Candida albicans) [µg/mL] | Activity (Rattus norvegicus [4]) [°C] | inhibition in vivo at 30 mg/kg (Mus musculus [5]) [%] | Activity (Rattus norvegicus [6]) [°C] | MIC (Klebsiella pneumoniae) [µg/mL] | MIC (Aspergillus flavus) [µg/mL] | Activity (Rattus norvegicus [7]) [°C] | Activity (Rattus norvegicus [8]) [°C] | Activity (Rattus norvegicus [9]) [°C] | Activity (Rattus norvegicus [10]) [°C] | Activity (Rattus norvegicus [11]) [°C] | Activity (Rattus norvegicus [12]) [°C] | MIC (Escherichia coli) [µg/mL] | inhibition in vivo at 60 mg/kg (Mus musculus [13]) [%] | Activity (Rattus norvegicus [14]) [°C] | further results
COc1ccc(C2CC(=O)C(C)C(c3ccc(OC)cc3)N2C(=O)CN2CCN(C)CC2)cc1 (stereo unspecified) | 200 (≈ 430 µM) | 37.5 | 48 | 100 (≈ 215 µM) | 100 (≈ 215 µM) | 25 (≈ 53.7 µM) | 37.6 | 48.2 | 37.9 | 100 (≈ 215 µM) | 50 (≈ 107 µM) | 37.5 | 37.7 | 37.2 | 37.85 | 37.01 | 37.8 | 50 (≈ 107 µM) | 70.3 | 37.3 | MIC (Pseudomonas aeruginosa): 50 µg/mL (≈ 107 µM); MIC (Rhizopus): 50 µg/mL (≈ 107 µM)
CC(C)C1C(=O)CC(c2ccccc2)N(C(=O)CN2CCN(C)CC2)C1c1ccccc1 (stereo unspecified) | 50 (≈ 115 µM) | 38.95 | 2.2 | 200 (≈ 461 µM) | 100 (≈ 231 µM) | 200 (≈ 461 µM) | 38.01 | 5.6 | 38.15 | 200 (≈ 461 µM) | 100 (≈ 231 µM) | 38.96 | 38.01 | 38.9 | 38.05 | 38.75 | 38.1 | 100 (≈ 231 µM) | 18.1 | 38.9 | MIC (Pseudomonas aeruginosa): 100 µg/mL (≈ 231 µM); MIC (Rhizopus): 50 µg/mL (≈ 115 µM)
Cc1ccc(C2C(C)C(=O)C(C)C(c3ccc(C)cc3)N2C(=O)CN2CCN(C)CC2)cc1 (stereo unspecified) | 25 (≈ 55.9 µM) | 37.9 | 33.1 | 50 (≈ 112 µM) | 12.5 (≈ 27.9 µM) | 50 (≈ 112 µM) | 37.95 | 42.6 | 38.11 | 12.5 (≈ 27.9 µM) | 12.5 (≈ 27.9 µM) | 37.9 | 38.95 | 37.7 | 38.01 | 37.6 | 38.02 | 100 (≈ 223 µM) | 54.6 | 37.8 | MIC (Pseudomonas aeruginosa): 25 µg/mL (≈ 55.9 µM); MIC (Rhizopus): 25 µg/mL (≈ 55.9 µM)

From ChEMBL document CHEMBL1153856, “Synthesis and spectral characterization of a new class of N-(N-methylpiperazinoacetyl)-2,6-diarylpiperidin-4-ones: antimicrobial, analgesic and antipyretic studies” (2009)
